Laboratory results published in ChEMBL document CHEMBL2396536, “Curcuminoids block TGF-β signaling in human breast cancer cells and limit osteolysis in a murine model of breast cancer bone metastasis” (J Nat Prod, 2013).
Activity calls are given as the source filed them. The rule behind the calls is not given here.

Experiments:
MDA-MB-231 [1] = test: Cytotoxicity against human MDA-MB-231 cells assessed as cell viability by MTT assay; type: cell-based
Summary of the method: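 MDA-MB-231 plated at 5 × 10^4 cells/cm2 and held overnight in DMEM with 10% FBS at 37°C and 5% CO2. Pre-incubated 4 h with compound in 2% FBS DMEM, then medium refreshed with TGF-β1 (5 ng/mL) for 24 h. Cell number read by MTT reduction.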

Mus musculus [2] = test: Toxicity in human MDA-MB-231 cells xenografted athymic nude mouse left cardiac ventricle assessed as effect on liver weight at 50 mg/kg, ip administered every other day for 3 weeks (reference value: 1 +/- 0.10 gram); type: organism-based, Heart; parameters: dose 50 mg/kg, route intraperitoneal; conditions: in vivo, 504 h
Mus musculus [3] = test: Toxicity in human MDA-MB-231 cells xenografted athymic nude mouse left cardiac ventricle assessed as effect on hematocrit at 25 mg/kg, ip administered every other day for 3 weeks (reference value: 30.2 +/- 1.5%); type: organism-based, Heart; parameters: dose 25 mg/kg, route intraperitoneal; conditions: in vivo, 504 h
MDA-MB-231 [4] = test: Inhibition of osteolytic bone metastases in human MDA-MB-231 cells xenografted in athymic nude mouse left cardiac ventricle assessed as reduction of bone lysis at 25 to 50 mg/kg, ip administered every other day for 3 weeks measured on day 21; type: functional, Heart left ventricle; conditions: dose mg/kg 25-50; route intraperitoneal
Summary of the method: (§1)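 Four-week female athymic nude mice inoculated with 1 × 10^5 MDA-MB-231 cells in 0.1 mL PBS into the left cardiac ventricle. Dosed ip at 25 or 50 mg/kg or vehicle every other day from day 1 for 21 days, n = 11/group. Lytic lesion area quantified on radiographs on days 12, 16 and 21. Two-way ANOVA with Bonferroni.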

Mus musculus [5] = test: Toxicity in human MDA-MB-231 cells xenografted athymic nude mouse left cardiac ventricle assessed as effect on platelets at 50 mg/kg, ip administered every other day for 3 weeks (reference value: 513 +/- 54 K/uL); type: organism-based, Heart; parameters: dose 50 mg/kg, route intraperitoneal; conditions: in vivo, 504 h
[6] = target: MAP kinase p38 (Homo sapiens) (UniProt O15264+Q15759+Q16539+P53778); test: Inhibition of TGF-beta-induced p38 phosphorylation in human MDA-MB-231 cells treated 12 hrs before TGF-beta challenge measured after 1 hr by Western blotting; type: cell-based
Summary of the method: (§2)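 Subconfluent MDA-MB-231 pre-treated 12 h with compound (80 μM), then TGF-β (5 ng/mL) for 1 h. RIPA whole-cell lysates (18 μg) run on SDS-PAGE and transferred to PVDF. Probed with rabbit anti-phospho-Smad2, phospho-Smad3, phospho-p38 or Ets-1 (1:1000, overnight, 4 °C). β-actin used as loading control. Chemiluminescent detection; three independent experiments.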

Mus musculus [7] = test: Toxicity in human MDA-MB-231 cells xenografted athymic nude mouse left cardiac ventricle assessed as effect on white blood cells at 25 mg/kg, ip administered every other day for 3 weeks (reference value: 5.84 +/- 1.3 K/uL); conditions: in vivo, 504 h
Mus musculus [8] = test: Toxicity in human MDA-MB-231 cells xenografted athymic nude mouse left cardiac ventricle assessed as effect on hematocrit at 50 mg/kg, ip administered every other day for 3 weeks (reference value: 30.2 +/- 1.5%); type: organism-based, Heart; parameters: dose 50 mg/kg, route intraperitoneal; conditions: in vivo, 504 h
Mus musculus [9] = test: Effect on orthotopic tumor mass in human MDA-MB-231 cells xenografted athymic nude mouse mammary fat pad at 25 to 50 mg/kg, ip administered every other day for 3 weeks
[10] = target: Mothers against decapentaplegic homolog 2 (Homo sapiens) (UniProt Q15796); test: Inhibition of TGF-beta-induced Smad2 phosphorylation in human MDA-MB-231 cells treated 12 hrs before TGF-beta challenge measured after 1 hr by Western blotting; type: cell-based; summary of the method: as §2
Mus musculus [11] = test: Toxicity in human MDA-MB-231 cells xenografted athymic nude mouse left cardiac ventricle assessed as effect on platelets at 25 mg/kg, ip administered every other day for 3 weeks (reference value: 513 +/- 54 K/uL); type: organism-based, Heart; parameters: dose 25 mg/kg, route intraperitoneal; conditions: in vivo, 504 h
MDA-MB-231 [12] = test: Inhibition of osteolytic bone metastases in human MDA-MB-231 cells xenografted in athymic nude mouse left cardiac ventricle assessed as reduction in lytic bone lesion area at 25 to 50 mg/kg, ip administered every other day for 3 weeks measured on day 16 relative to control; type: functional, Heart left ventricle; conditions: dose mg/kg 25-50; route intraperitoneal; summary of the method: as §1
MDA-MB-231 [13] = test: Inhibition of TGF-beta-induced Ets-1 expression in human MDA-MB-231 cells treated 12 hrs before TGF-beta challenge measured after 1 hr by Western blotting
MDA-MB-231 [14] = test: Inhibition of TGF-beta-induced PTHrP secretion in human MDA-MB-231 cells treated 4 hrs before TGF-beta challenge measured after 24 hrs by radioimmunoassay; type: functional, cell-based
Summary of the method: (§3)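 MDA-MB-231 plated at 5 × 10^4 cells/cm2 and held overnight in DMEM with 10% FBS. Pre-treated 4 h with compound (0.1–100 μM in methods; 0.1–300 μM in legend) in 2% FBS, then recombinant human TGF-β1 (5 ng/mL) or medium alone for 24 h. PTHrP measured in conditioned media by radioimmunoassay, n = 4 wells/group. IC50 from four-parameter logistic fit.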

MDA-MB-231 [15] = test: Inhibition of osteolytic bone metastases in human MDA-MB-231 cells xenografted in athymic nude mouse left cardiac ventricle assessed as improvement in host survival at 25 to 50 mg/kg, ip administered every other day for 3 weeks measured on day 16 relative to vehicle-treated control; type: functional, organism-based; conditions: Heart left ventricle
Summary of the method: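 Intracardiac MDA-MB-231 nude mice (n = 11/group) dosed ip every other day for 3 weeks. Survival shown by Kaplan–Meier and analyzed by logrank test with post-hoc logrank test for trend.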

MDA-MB-231 [16] = test: Inhibition of osteolytic bone metastases in human MDA-MB-231 cells xenografted in athymic nude mouse left cardiac ventricle assessed as reduction of bone-tumor interface at 50 mg/kg, ip administered every other day for 3 weeks; type: functional; conditions: MDA-MB-231, Heart left ventricle, 504 h, route intraperitoneal
Summary of the method: (§4)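 Intracardiac MDA-MB-231 model in nude mice, dosed ip every other day for 21 days. Mid-sagittal tibia and femur sections TRAP-stained. TRAP+ multinucleated (>3 nuclei) cells counted at 40x along the tumor-bone interface. Expressed as osteoclasts per mm of interface.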

MDA-MB-231 [17] = test: Inhibition of osteolytic bone metastases in human MDA-MB-231 cells xenografted in athymic nude mouse left cardiac ventricle assessed as reduction of bone-tumor interface at 25 mg/kg, ip administered every other day for 3 weeks; type: functional; conditions: MDA-MB-231, Heart left ventricle, 504 h, route intraperitoneal; summary of the method: as §4
MDA-MB-231 [18] = test: Inhibition of osteolytic bone metastases in human MDA-MB-231 cells xenografted in athymic nude mouse left cardiac ventricle assessed as reduction in lytic bone lesion area at 25 to 50 mg/kg, ip administered every other day for 3 weeks measured on day 21 relative to control; type: functional, Heart left ventricle; conditions: dose mg/kg 25-50; route intraperitoneal; summary of the method: as §1
MDA-MB-231 [19] = test: Inhibition of osteolytic bone metastases in human MDA-MB-231 cells xenografted in athymic nude mouse left cardiac ventricle assessed as effect on tumor burden at 25 to 50 mg/kg, ip administered every other day for 3 weeks by histological analysis; type: functional, organism-based; conditions: Heart left ventricle
Summary of the method: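 Intracardiac MDA-MB-231 model in female nude mice, dosed ip every other day for 21 days, n = 11/group. Hindlimbs harvested day 21, formalin-fixed and EDTA-decalcified. Tumor area measured blinded on mid-sagittal 5 μm H&E sections of tibiae and femora at 10x magnification.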

MDA-MB-231 [20] = test: Inhibition of TGF-beta-induced PTHrP secretion in human MDA-MB-231 cells at 100 uM treated 4 hrs before TGF-beta challenge measured after 24 hrs by radioimmunoassay; type: functional, cell-based; summary of the method: as §3
Mus musculus [21] = test: Toxicity in human MDA-MB-231 cells xenografted athymic nude mouse left cardiac ventricle assessed as effect on liver weight at 25 mg/kg, ip administered every other day for 3 weeks (reference value: 1 +/- 0.10 gram); type: organism-based, Heart; parameters: dose 25 mg/kg, route intraperitoneal; conditions: in vivo, 504 h
MDA-MB-231 [22] = test: Inhibition of osteolytic bone metastases in human MDA-MB-231 cells xenografted in athymic nude mouse left cardiac ventricle assessed as improvement in body weight at 25 to 50 mg/kg, ip administered every other day for 3 weeks measured on day 16 relative to vehicle-treated control; type: functional, organism-based; conditions: Heart left ventricle
[23] = target: Mothers against decapentaplegic homolog 3 (Homo sapiens) (UniProt P84022); test: Inhibition of TGF-beta-induced Smad3 phosphorylation in human MDA-MB-231 cells treated 12 hrs before TGF-beta challenge measured after 1 hr by Western blotting; type: cell-based; summary of the method: as §2
Mus musculus [24] = test: Toxicity in human MDA-MB-231 cells xenografted athymic nude mouse left cardiac ventricle assessed as effect on white blood cells at 50 mg/kg, ip administered every other day for 3 weeks (reference value: 5.84 +/- 1.3 K/uL); conditions: in vivo, 504 h
Mus musculus [25] = test: Toxicity in human MDA-MB-231 cells xenografted athymic nude mouse left cardiac ventricle assessed as effect on bone-forming osteoblast cell at 25 to 50 mg/kg, ip administered every other day for 3 weeks; type: organism-based, Heart; parameters: dose 25-50 mg/kg, route intraperitoneal; conditions: in vivo, 504 h
Mus musculus [26] = test: Toxicity in human MDA-MB-231 cells xenografted athymic nude mouse left cardiac ventricle assessed as effect on alanine aminotransferase at 25 mg/kg, ip administered every other day for 3 weeks (reference value: 7.04 +/- 2.2 U/L); type: organism-based, Heart; parameters: dose 25 mg/kg, route intraperitoneal; conditions: in vivo, 504 h
Mus musculus [27] = test: Toxicity in human MDA-MB-231 cells xenografted athymic nude mouse left cardiac ventricle assessed as effect on spleen weight at 50 mg/kg, ip administered every other day for 3 weeks (reference value: 0.134 +/- 0.02 gram); type: organism-based; parameters: dose 50 mg/kg, route intraperitoneal; conditions: in vivo, 504 h
Mus musculus [28] = test: Toxicity in human MDA-MB-231 cells xenografted athymic nude mouse left cardiac ventricle assessed as effect on spleen weight at 25 mg/kg, ip administered every other day for 3 weeks (reference value: 0.134 +/- 0.02 gram); type: organism-based; parameters: dose 25 mg/kg, route intraperitoneal; conditions: in vivo, 504 h
Mus musculus [29] = test: Toxicity in human MDA-MB-231 cells xenografted athymic nude mouse left cardiac ventricle assessed as effect on alanine aminotransferase at 50 mg/kg, ip administered every other day for 3 weeks (reference value: 7.04 +/- 2.2 U/L); type: organism-based, Heart; parameters: dose 50 mg/kg, route intraperitoneal; conditions: in vivo, 504 h

Sequence of Mothers against decapentaplegic homolog 2 (Homo sapiens) (Q15796 whole entry): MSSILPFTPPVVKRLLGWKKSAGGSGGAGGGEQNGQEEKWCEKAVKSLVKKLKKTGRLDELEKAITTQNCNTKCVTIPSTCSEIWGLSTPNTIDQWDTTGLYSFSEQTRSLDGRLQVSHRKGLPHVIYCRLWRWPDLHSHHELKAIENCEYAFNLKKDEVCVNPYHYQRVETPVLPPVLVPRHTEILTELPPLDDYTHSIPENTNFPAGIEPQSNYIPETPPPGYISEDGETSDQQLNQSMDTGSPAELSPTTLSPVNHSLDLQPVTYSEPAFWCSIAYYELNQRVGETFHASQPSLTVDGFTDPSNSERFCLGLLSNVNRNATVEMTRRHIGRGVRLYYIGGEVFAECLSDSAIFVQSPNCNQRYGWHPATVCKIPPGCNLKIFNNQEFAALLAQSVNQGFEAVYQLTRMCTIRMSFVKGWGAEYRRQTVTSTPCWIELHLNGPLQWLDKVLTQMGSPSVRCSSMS
Sequence of Mothers against decapentaplegic homolog 3 (Homo sapiens) (P84022 2-425 limits assumed): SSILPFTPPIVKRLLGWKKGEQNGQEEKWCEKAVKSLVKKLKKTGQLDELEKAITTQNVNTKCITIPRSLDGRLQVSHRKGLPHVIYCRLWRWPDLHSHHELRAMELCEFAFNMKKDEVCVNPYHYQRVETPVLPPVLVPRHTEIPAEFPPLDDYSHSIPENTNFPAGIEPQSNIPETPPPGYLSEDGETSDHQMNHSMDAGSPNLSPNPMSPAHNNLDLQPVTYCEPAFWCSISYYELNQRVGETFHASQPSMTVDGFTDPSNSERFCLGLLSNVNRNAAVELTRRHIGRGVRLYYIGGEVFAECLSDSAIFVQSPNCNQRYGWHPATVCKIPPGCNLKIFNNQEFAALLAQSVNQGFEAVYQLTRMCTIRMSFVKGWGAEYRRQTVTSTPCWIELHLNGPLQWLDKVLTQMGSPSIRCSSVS

- inhibition [6]: inactive
- inhibition [10]: Active
- IC50 (MDA-MB-231 [14]): 24 µM
- inhibition [23]: Active
SMILES: O=C(/C=C/c1ccc(O)cc1)CC(=O)/C=C/c1ccc(O)cc1 [BISDEMETHOXYCURCUMIN]
- MTC (MDA-MB-231 [1]): 82 µM
- Activity (Mus musculus [2]): 1.1 g
- Activity (Mus musculus [3]): 30.6%
- inhibition (INH) (MDA-MB-231 [4]): >50%
- Activity (Mus musculus [5]): 589 K/uL
- Activity (Mus musculus [7]): 4.69 K/uL
- Activity (Mus musculus [8]): 31.1%
- Activity (Mus musculus [9]): inactive
- Activity (Mus musculus [11]): 485 K/uL
- inhibition (INH) (MDA-MB-231 [12]): 51%
- inhibition (MDA-MB-231 [13]): Active
- inhibition (MDA-MB-231 [14]): Dose-dependent effect
- minimal effective concentration (MDA-MB-231 [14]; read-out: MEC): 13 µM
- Activity (MDA-MB-231 [15]): Active
- inhibition in vivo at 50 mg/kg (MDA-MB-231 [16]): 48%
- inhibition in vivo at 25 mg/kg (MDA-MB-231 [17]): 53%
- inhibition (INH) (MDA-MB-231 [18]): 57%
- inhibition (MDA-MB-231 [19]): inactive
- inhibition (MDA-MB-231 [20]): Active
- Activity (Mus musculus [21]): 0.987 g
- Activity (MDA-MB-231 [22]): Active
- Activity (Mus musculus [24]): 6.83 K/uL
- Activity (Mus musculus [25]): Non-toxic
- Activity (Mus musculus [26]): 7.13 U/L
- Activity (Mus musculus [27]): 0.139 g
- Activity (Mus musculus [28]): 0.129 g
- Activity (Mus musculus [29]): 5.02 U/L
